Screens deposited in PubChem by Johns Hopkins Ion Channel Center.
KCNK9 block – blocks the human KCNK9 two-pore domain potassium channel; Q9NPC2; HEK293 KCNK9, FluxOR thallium flux fluorescence; stronger effect = lower value; B-score at 10 µM; hit rate 1.2% among 310,000; AID 488922;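 active = ratio B-score over 3 SD below the library mean, with starting fluorescence within 5 SD of its mean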;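 also: negative B-score means less thallium flux so channel inhibition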
KCNK3 inh – human KCNK3 channel inhibition, primary screen; CHO-KCNK3 thallium flux, FluxOR fluorescence; stronger effect = lower value; AID 602410; O14649; B-score at 10 µM; hit rate 0.84% among 340,000;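 active = B-score under library mean minus 4 SD, starting fluorescence ratio at most library mean plus 5 SD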;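 also: more negative B-score means stronger inhibition of thallium flux through KCNK3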
hERG protect – hERG (human) protection from proarrhythmic block; CHO-hERG, FluxOR thallium flux, dofetilide IC70 present; activation (rescue from dofetilide block), less the hit threshold, % at 10 µM; hit rate 0.51% among 310,000; AID 1511;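 active = activation above the mean of controls blocked by dofetilide plus 5 SD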;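 also: thallium influx through hERG after potassium depolarization seen as dye fluorescence rise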
KCNQ1 block – inhibitors of human KCNQ1 potassium channel. hit rate 1.3% among 310,000. P51787. CHO-K1 KCNQ1, FluxOR thallium flux fluorescence; stronger effect = higher value. B-score at 10 µM;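 active = compounds whose thallium flux B-score, printed positive for inhibition, exceeds three library SD while starting fluorescence stays within three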;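 also: channel opened by potassium depolarization with thallium stimulus after 20 min compound exposure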
Kir21 inh – Kir2.1 (mouse) channel inhibition; P35561; HEK293-Kir2.1, FluxOR thallium flux fluorescence; stronger effect = lower value; B-score at 10 µM; hit rate 0.85% among 310,000;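 active = fluorescence ratio B-score at or below minus 3 SD of library scores, with starting-brightness B-score within 2 SD, cut at about -4.2 in these data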;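 also: channel flux triggered by added potassium and thallium sulfate stimulus; B-score of peak minus minimum fluorescence over baseline after thallium stimulus; more negative B-score means stronger Kir2.1 block with less thallium influx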
KCNQ1 act – potentiates or activates the human KCNQ1 potassium channel; P51787; CHO-K1 KCNQ1, thallium flux FluxOR fluorescence; stronger effect = higher value; B-score at 10 µM; hit rate 0.35% among 310,000;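 active = fluorescence ratio B-score, a plate-corrected score, at least three library SD, with initial intensity B-score within 5 SD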
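Medium – assay buffer, equal DMSO in all wells · Material – CHO-K1 cell line with stable KCNQ1 potassium channel expression · Signal – kinetic FluxOR thallium fluorescence, 10-s 1-Hz baseline, 110-s post-stimulus read · Compound – single concentration per compound, DMSO matched to controls · Schedule – 37 °C overnight plating, 90-min dark dye load, 20-min compound pretreatment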
Each line names hits and unclear results; the compound was inactive in the other large screens. Shown are actives, neighbours in structure and some others; about 3.8% of the full set was active somewhere.

OCC[C@@H]1NCc2cc(CO)cc(-c3ccccc3)c21	KCNK3 inh -9.9 (no result: KCNK9 block, hERG protect, KCNQ1 block, Kir21 inh, KCNQ1 act)
COCCN1CCN(C(=O)C2CCC(=O)N(Cc3ccccc3F)C2)CC1 (stereo not drawn)	none
COc1ccc(C2=NN(C(=O)CCC(=O)O)C(c3ccc(OC)c(OC)c3)C2)cc1 (stereo not drawn)	none
C/C(=N\NC(N)=S)c1cc(-c2ccccc2)c(-c2ccccc2)s1	KCNK9 block -8.03
CCc1ccc(C2=NN(c3ccc(S(N)(=O)=O)cc3)C(c3ccc(F)cc3)C2)cc1 (stereo not drawn)	none
CN(CCc1ccccc1)C(=O)c1ccc(NC(=O)Cc2ccc(NC(=O)C3CCN(C(=O)C4CC4)CC3)cc2)cc1	none (no result: KCNK9 block, hERG protect, KCNQ1 block, Kir21 inh, KCNQ1 act)
Cc1cc(C)cc(-n2ncc3c2CCCC3NC(=O)c2csnn2)c1 (stereo not drawn)	hERG protect 36
Cc1cccc(C(=O)N=c2c(C#N)cc3c(=O)n4cccc(C)c4nc3n2Cc2ccco2)c1	KCNQ1 block 7
CCOc1ccc(-c2c[n+]3c(n2-c2ccccc2)CCCCC3)cc1	KCNQ1 block 7
CC(C)NC(=O)N1c2ccccc2Sc2ccccc21	none
CCC(C)OC(=O)C[N+](C)(C)CCOC1CC2CCC1(C)C2(C)C (stereo not drawn)	KCNQ1 block 7
CCOC(=O)C1CCCN(CCc2ccccc2)C1 (stereo not drawn)	none
O=C(NC(=S)Nc1ccccc1Br)c1ccco1	KCNQ1 act 9
O=c1c2ccccc2nc(SCc2nnc(-c3ccccc3Br)o2)n1Cc1ccco1	none
Cc1ccc(S(=O)(=O)CCC(=O)Nc2sccc2C#N)cc1	Kir21 inh -4.62
CCOc1ccc(NC(=S)NC(=O)c2ccco2)cc1	hERG protect 6.1, KCNQ1 act 12
O=C(COC(=O)c1cccc(O)c1)NC(=O)Cc1ccccc1	none
COc1cccc2sc(Nc3nnc(-c4ccccc4Cl)o3)nc12	hERG protect 8.7, KCNQ1 act 15
CCOC(=O)c1cnn(-c2ccccc2)c1-n1cccc1C(=O)C(=O)N(CC)CC	none
COC(=O)C1=C(C)N(Cc2ccccc2)C(=NCc2cccc(C(F)(F)F)c2)N[C@H]1c1cccc(C(F)(F)F)c1	none (no result: KCNK9 block, hERG protect, KCNQ1 block, Kir21 inh, KCNQ1 act)
COc1ccc(Cl)cc1NC(=O)CN(C)C(=O)c1ccc(N2CCCCC2)c([N+](=O)[O-])c1	none
C=CCNc1nc(-c2ccc(OC)cc2OC)cs1	none
CN(C)c1c([N+](=O)[O-])cc(N2C(=O)C=CC2=O)cc1[N+](=O)[O-]	none (no result: KCNK9 block, hERG protect, KCNQ1 block, Kir21 inh, KCNQ1 act)
Cc1ccc(S(=O)(=O)CCC(=O)Nc2sccc2C(N)=O)cc1	none (no result: KCNK9 block, hERG protect, KCNQ1 block, Kir21 inh, KCNQ1 act)
CCN(CCO)Cc1csc2cc(C)ccc12	none
CC(NCCC1(Cc2ccccc2Cl)CCOC(C)(C)C1)c1cccs1 (stereo not drawn)	Kir21 inh -4.9
CCOc1ccccc1NC(=O)CC(O)(C(F)(F)F)C(F)(F)F	KCNQ1 block 6
Cc1onc(-c2ccccc2)c1CNS(=O)(=O)c1ccccc1[N+](=O)[O-]	Kir21 inh -6.9
CCOc1ccccc1C(=O)Nc1cccc2ccccc12	none
C=CCn1c(SCc2ccc(C(=O)O)cc2)nc2sc(C)c(C)c2c1=O	hERG protect 8.2, KCNQ1 act 16
CN1CCN(c2ccc(-c3ccnn3C(=O)Nc3ccccc3)cc2)CC1	none
Cc1ccc(NC(=O)C2CCN(S(=O)(=O)c3c(C)noc3/C=C/c3ccco3)CC2)nc1	none
S=c1nc(Cc2ccc(Cl)cc2)[nH]c2ccccc12	KCNQ1 act 43
Cc1ccc(Cl)c(NC(=O)COC(=O)c2nn(-c3ccccc3)cc2O)c1Cl	none (no result: KCNK9 block, hERG protect, KCNQ1 block, Kir21 inh, KCNQ1 act)
CC1(C)CC(=O)C2=C(C1)OC1=C(C(=O)CC(C)(C)C1)C2c1ccc(O)cc1O	KCNK9 block -7, KCNQ1 block 7
Cc1c(N(C)C)nc2ccccc2c1N	none
CC(=O)CSc1ncnc2sc3c(c12)CCC(C)C3 (stereo not drawn)	hERG protect 50, KCNQ1 act 33
CCCc1[nH]nc2c1C(c1cccc(OC(=O)c3ccco3)c1)C(C#N)=C(N)O2 (stereo not drawn)	hERG protect 4.6
CCN(CC)S(=O)(=O)c1ccc(Cl)c(C(=O)NCc2ccccc2Cl)c1	none
CCOc1cc(CNCCCN2CCOCC2)ccc1OCC(=O)NC(C)(C)C	KCNQ1 act 9
CC(=O)Nc1ccccc1-c1nc2ccc(C(=O)N3CCN(c4cccc(C)c4)C(C)C3)cc2[nH]c1=O (stereo not drawn)	none
Cc1ccc(N(C)S(=O)(=O)c2ccc(-c3cc(C)no3)s2)cc1	none
